Laboratory results: ChEMBL document CHEMBL4699542, “Design and synthesis of novel methoxypyridine-derived gamma-secretase modulators” (Bioorg Med Chem, 2020)
≈ marks a conversion by molar mass, not a printed value.

Key:
[1] = Volume of distribution at steady state in CD-1 mouse at 1 mg/kg, iv administered as single dose measured up to 24 hrs; type: ADME, organism-based; conditions: in vivo
In short: (§1)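 Male CD-1 mice, 6–8 weeks old, single tail-vein dose in 3% NMP/45% PEG300/12% ethanol/40% sterile water. Retro-orbital plasma (K3EDTA) taken at 0.083, 0.25, 0.5, 1, 2, 4, 8 and 24 h, n=3/timepoint, analysed by HPLC/MS/MS. Non-compartmental analysis (Model 201, uniform weighting); Tmax read directly from the data.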

Cytochrome P450 2D6 = Cytochrome P450 2D6 (Homo sapiens, UniProt P10635); test: Inhibition of recombinant CYP2D6 (unknown origin) by fluorescence-based assay; type: ADME
Cytochrome P450 2D6, sequence (P10635 whole entry, canonical isoform): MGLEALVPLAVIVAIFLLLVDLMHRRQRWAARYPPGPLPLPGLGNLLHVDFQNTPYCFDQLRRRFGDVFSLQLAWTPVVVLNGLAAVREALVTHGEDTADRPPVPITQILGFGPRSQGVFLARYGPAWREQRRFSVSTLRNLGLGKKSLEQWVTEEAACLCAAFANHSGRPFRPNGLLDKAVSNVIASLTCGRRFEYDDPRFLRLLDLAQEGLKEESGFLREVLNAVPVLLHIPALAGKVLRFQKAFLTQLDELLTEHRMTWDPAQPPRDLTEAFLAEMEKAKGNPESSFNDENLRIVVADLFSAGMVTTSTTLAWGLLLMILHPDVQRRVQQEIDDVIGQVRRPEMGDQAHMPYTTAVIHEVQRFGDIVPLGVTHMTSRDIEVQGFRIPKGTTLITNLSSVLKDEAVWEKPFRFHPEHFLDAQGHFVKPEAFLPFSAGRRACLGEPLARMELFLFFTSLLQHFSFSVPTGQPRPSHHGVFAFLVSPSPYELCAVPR
In short: (§2)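 Recombinant CYP isoforms (five tested) screened for inhibition in fluorescence-based assays; IC50 in μM.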

[2] = Cmax in CD-1 mouse at 5 mg/kg, po administered as single dose measured up to 24 hrs; type: ADME, organism-based; design: route oral, dose 5 mg/kg, time <=24; conditions: in vivo
In short: (§3)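 Male CD-1 mice, 6–8 weeks old, single dose by tail vein (1 mg/kg, 3% NMP/45% PEG300/12% ethanol/40% water) or oral gavage (5 mg/kg, 5% NMP/95% PEG300). Retro-orbital plasma sampled 0.083 (iv only) to 24 h, n=3/timepoint, and analysed by HPLC/MS/MS. Non-compartmental analysis. Half-life taken from the terminal phase using ≥3 non-zero points after Tmax.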

Gamma-secretase = test: Modulation of gamma secretase in human SH-SY5Y cells overexpressing wild type APP751 assessed as inhibition of amyloid beta (35 to 42 residues) formation incubated for overnight by ELISA; type: cell-based
In short: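 SHSY5Y-APP751 cells plated at 75K/well and incubated overnight at 37 °C, then treated 24 h over 10 concentrations ([…]–10 μM, 1:3.16 steps, in duplicate). Medium Aβ42 measured by sandwich ELISA (Aβ35–42 capture, AP-conjugated Aβ1–12 detection, CDP-Star luminescence) against an Aβ42 standard curve.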

Cytochrome P450 3A4 = Cytochrome P450 3A4 (Homo sapiens, UniProt P08684); test: Inhibition of recombinant CYP3A4 (unknown origin) by fluorescence-based assay; type: ADME
Cytochrome P450 3A4, sequence (P08684 whole entry): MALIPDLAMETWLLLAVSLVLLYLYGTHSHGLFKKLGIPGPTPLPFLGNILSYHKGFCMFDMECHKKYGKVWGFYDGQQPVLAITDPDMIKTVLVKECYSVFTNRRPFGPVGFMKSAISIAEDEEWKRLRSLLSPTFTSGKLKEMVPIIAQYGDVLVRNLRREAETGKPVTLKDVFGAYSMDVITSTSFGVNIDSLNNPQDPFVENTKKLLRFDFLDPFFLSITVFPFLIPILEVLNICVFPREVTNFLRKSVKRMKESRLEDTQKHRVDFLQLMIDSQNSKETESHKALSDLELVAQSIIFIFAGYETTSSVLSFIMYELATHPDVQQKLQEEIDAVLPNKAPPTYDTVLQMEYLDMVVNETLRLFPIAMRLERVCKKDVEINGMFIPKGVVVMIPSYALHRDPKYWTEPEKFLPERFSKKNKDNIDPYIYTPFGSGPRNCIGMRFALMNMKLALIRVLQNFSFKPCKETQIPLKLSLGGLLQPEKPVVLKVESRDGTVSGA

[3] = Half life in CD-1 mouse at 5 mg/kg, po administered as single dose measured up to 24 hrs; type: ADME, organism-based; conditions: in vivo; in short: as §3
Cytochrome P450 2C9 = Cytochrome P450 2C9 (Homo sapiens, UniProt P11712); test: Inhibition of recombinant CYP2C9 (unknown origin) by fluorescence-based assay; type: ADME; in short: as §2
Cytochrome P450 2C9, sequence (P11712 whole entry): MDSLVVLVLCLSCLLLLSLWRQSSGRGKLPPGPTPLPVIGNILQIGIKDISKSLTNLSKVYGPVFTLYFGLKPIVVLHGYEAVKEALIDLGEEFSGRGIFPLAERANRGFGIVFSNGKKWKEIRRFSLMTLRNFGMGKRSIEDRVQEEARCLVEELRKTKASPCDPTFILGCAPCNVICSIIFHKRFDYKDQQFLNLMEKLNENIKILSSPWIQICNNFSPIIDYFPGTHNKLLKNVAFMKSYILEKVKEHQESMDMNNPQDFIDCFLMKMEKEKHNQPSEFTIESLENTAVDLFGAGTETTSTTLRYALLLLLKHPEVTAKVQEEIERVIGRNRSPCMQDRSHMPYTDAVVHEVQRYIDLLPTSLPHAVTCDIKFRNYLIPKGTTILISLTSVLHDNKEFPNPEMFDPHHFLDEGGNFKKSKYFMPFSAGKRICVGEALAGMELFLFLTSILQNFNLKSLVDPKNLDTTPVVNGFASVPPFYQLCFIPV

[4] = Metabolic stability in mouse liver microsomes assessed as parent compound remaining at 1 uM incubated for 30 mins; type: ADME, Microsome; conditions: 0.5 h
In short: (§4)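 Test compound at 1 μM incubated 30 min with human, rat or mouse liver microsomes (1 mg/mL); parent remaining expressed as %.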

[5] = Tmax in CD-1 mouse at 5 mg/kg, po administered as single dose measured up to 24 hrs; type: ADME, organism-based; conditions: in vivo
In short: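 Male CD-1 mice, 6–8 weeks old, single oral gavage dose in 5% NMP/95% PEG300. Plasma (K3EDTA, retro-orbital, under isoflurane) taken at 0.25, 0.5, 1, 2, 4, 8 and 24 h, n=3/timepoint, analysed by HPLC/MS/MS. Non-compartmental extravascular analysis (Model 200); Tmax taken directly from the data.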

[6] = Cmax in CD-1 mouse at 1 mg/kg, iv administered as single dose measured up to 24 hrs; type: ADME, organism-based; design: route intravenous, dose 1 mg/kg, time <=24; conditions: in vivo; in short: as §3
[7] = Oral bioavailability in CD-1 mouse at 5 mg/kg administered as single dose measured up to 24 hrs; type: ADME, organism-based; conditions: in vivo
In short: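 CD-1 mouse PK after single iv (1 mg/kg) and oral gavage (5 mg/kg) dosing, with plasma sampled to 24 h (n=3/timepoint) and measured by HPLC/MS/MS. F(%) = (AUC0-inf po × Dose iv)/(AUC0-inf iv × Dose po) × 100.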

Cytochrome P450 1A2 = molecular target: T1, Cytochrome P450 1A2 (Homo sapiens, UniProt P05177); test: Inhibition of recombinant CYP1A2 (unknown origin) by fluorescence-based assay; type: ADME; in short: as §2
T1 sequence (P05177 whole entry): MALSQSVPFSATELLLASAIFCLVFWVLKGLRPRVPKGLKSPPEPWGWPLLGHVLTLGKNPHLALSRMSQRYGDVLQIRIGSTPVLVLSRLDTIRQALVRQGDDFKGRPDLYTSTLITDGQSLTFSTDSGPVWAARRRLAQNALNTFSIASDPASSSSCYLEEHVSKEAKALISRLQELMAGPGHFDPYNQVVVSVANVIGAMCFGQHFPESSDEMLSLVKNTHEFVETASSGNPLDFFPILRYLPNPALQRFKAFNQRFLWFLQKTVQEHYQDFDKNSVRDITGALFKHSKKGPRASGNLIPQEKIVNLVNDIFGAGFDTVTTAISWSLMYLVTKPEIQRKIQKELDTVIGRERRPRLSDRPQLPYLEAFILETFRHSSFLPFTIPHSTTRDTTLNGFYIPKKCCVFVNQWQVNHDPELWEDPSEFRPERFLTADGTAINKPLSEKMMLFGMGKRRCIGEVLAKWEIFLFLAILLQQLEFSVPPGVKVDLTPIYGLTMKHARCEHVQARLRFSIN

[8] = AUClast in CD-1 mouse at 1 mg/kg, iv administered as single dose measured up to 24 hrs; type: ADME, organism-based; design: route intravenous, dose 1 mg/kg, time <=24; conditions: in vivo; in short: as §3
Cytochrome P450 2C19 = Cytochrome P450 2C19 (Homo sapiens, UniProt P33261); test: Inhibition of recombinant CYP2C19 (unknown origin) by fluorescence-based assay; type: ADME; in short: as §2
Cytochrome P450 2C19, sequence (P33261 whole entry): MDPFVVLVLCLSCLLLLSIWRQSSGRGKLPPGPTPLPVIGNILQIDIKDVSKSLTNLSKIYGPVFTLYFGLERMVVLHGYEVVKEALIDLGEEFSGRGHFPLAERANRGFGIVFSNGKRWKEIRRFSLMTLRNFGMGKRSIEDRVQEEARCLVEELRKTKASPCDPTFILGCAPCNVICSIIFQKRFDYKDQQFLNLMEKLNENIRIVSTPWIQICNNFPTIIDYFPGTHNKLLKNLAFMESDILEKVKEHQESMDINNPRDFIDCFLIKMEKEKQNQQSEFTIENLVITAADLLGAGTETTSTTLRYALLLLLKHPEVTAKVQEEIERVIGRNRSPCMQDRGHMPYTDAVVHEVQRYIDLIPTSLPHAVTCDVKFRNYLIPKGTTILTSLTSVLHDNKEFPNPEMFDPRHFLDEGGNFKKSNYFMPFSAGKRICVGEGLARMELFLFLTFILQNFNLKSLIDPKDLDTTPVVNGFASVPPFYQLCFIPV

[9] = Metabolic stability in rat liver microsomes assessed as parent compound remaining at 1 uM incubated for 30 mins; type: ADME, Microsome; conditions: 0.5 h; in short: as §4
[10] = Metabolic stability in human liver microsomes assessed as parent compound remaining at 1 uM incubated for 30 mins; type: ADME, Microsome; conditions: microsomes, 0.5 h, 1 µM; in short: as §4
[11] = Efflux ratio of apparent permeability from basolateral to apical membrane over apical to basolateral membrane in MDCK-MDR1 cells; type: ADME, cell-based, Canis lupus familiaris; conditions: dog
In short: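 Calculated as B-A/A-B apparent permeability ratio across MDR1-MDCK cell monolayers; A-B permeability expressed as ×10⁻⁶ cm/s.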

[12] = Kinetic aqueous solubility of the compound in pH 7.4 PBS buffer by UV/Visible absorbance analysis; type: physicochemical; conditions: read-out: Kinetic_solubility
In short: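 Kinetic solubility determined in PBS at pH 7.4 by UV/Vis absorbance, reported in μM.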

[13] = Apparent permeability from apical to basolateral membrane in MDCK-MDR1 cells; type: ADME, cell-based, Canis lupus familiaris; conditions: dog
In short: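 Apical-to-basolateral apparent permeability (×10⁻⁶ cm/s) measured across MDR1-MDCK cell monolayers.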

[14] = Tmax in CD-1 mouse at 1 mg/kg, iv administered as single dose measured up to 24 hrs; type: ADME, organism-based; conditions: in vivo; in short: as §1
[15] = Ratio of drug concentration in CD-1 mouse brain to plasma at 0.4 mg/kg, iv measured after 1 hr; type: ADME, organism-based
[16] = AUClast in CD-1 mouse at 5 mg/kg, po administered as single dose measured up to 24 hrs; type: ADME, organism-based; design: route oral, dose 5 mg/kg, time <=24; conditions: in vivo; in short: as §3
[17] = molecular target: Voltage-gated inwardly rectifying potassium channel KCNH2 (Homo sapiens, UniProt Q12809); test: Inhibition of human ERG expressed in HEK293 cells by patch clamp assay; type: cell-based
Voltage-gated inwardly rectifying potassium channel KCNH2, sequence (Q12809 whole entry): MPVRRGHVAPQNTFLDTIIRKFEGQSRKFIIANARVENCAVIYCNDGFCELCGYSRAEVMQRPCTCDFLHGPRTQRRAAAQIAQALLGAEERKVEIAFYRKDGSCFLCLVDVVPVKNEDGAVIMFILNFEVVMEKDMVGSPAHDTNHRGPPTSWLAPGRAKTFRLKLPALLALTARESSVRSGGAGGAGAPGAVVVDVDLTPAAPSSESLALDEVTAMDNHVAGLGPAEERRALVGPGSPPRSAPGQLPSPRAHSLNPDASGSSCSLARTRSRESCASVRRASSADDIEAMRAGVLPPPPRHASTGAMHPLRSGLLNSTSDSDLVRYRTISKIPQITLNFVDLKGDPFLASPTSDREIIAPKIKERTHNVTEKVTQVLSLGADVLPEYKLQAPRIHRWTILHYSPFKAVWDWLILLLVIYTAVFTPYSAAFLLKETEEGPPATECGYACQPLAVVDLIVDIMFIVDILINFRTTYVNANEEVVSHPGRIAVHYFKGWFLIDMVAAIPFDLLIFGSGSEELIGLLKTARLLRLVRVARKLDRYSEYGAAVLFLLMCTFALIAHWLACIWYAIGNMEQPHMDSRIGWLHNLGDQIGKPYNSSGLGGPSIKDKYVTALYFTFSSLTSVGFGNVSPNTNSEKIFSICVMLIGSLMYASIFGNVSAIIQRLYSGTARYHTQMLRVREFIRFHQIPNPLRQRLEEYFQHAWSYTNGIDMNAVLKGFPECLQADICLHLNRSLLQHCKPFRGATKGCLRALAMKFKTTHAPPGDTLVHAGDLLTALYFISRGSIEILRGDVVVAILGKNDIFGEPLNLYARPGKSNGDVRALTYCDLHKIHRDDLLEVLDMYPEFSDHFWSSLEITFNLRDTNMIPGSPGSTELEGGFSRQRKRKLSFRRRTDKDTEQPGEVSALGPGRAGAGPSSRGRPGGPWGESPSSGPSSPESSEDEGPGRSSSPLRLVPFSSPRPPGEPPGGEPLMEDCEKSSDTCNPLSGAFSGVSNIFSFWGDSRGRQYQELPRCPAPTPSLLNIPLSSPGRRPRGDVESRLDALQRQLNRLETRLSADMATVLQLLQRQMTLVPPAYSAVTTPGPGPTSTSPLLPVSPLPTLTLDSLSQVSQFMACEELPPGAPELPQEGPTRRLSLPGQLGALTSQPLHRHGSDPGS

[18] = Half life in CD-1 mouse at 1 mg/kg, iv administered as single dose measured up to 24 hrs; type: ADME, organism-based; conditions: mouse, in vivo, 1 mg/kg, 24 h; in short: as §3
[19] = Ratio of drug concentration in CD-1 mouse brain to plasma at 5 mg/kg, po measured after 1 hr; type: ADME, organism-based
In short: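 Male CD-1 mice dosed once iv (1 mg/kg) or by oral gavage (5 mg/kg). Brain and plasma collected 1 h post dose (n=3/timepoint). Drug levels by HPLC/MS/MS; brain/plasma ratio calculated from these levels.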

[20] = AUC infinity in CD-1 mouse at 1 mg/kg, iv administered as single dose measured up to 24 hrs; type: ADME, organism-based; design: route intravenous, dose 1 mg/kg, time <=24; conditions: in vivo; in short: as §3
[21] = AUC infinity in CD-1 mouse at 5 mg/kg, po administered as single dose measured up to 24 hrs; type: ADME, organism-based; design: route oral, dose 5 mg/kg, time <=24; conditions: in vivo; in short: as §3

Row | SMILES | IC50 (Cytochrome P450 2D6) [µM] | IC50 (Gamma-secretase) [µM] | IC50 (Cytochrome P450 3A4) [µM] | IC50 (Cytochrome P450 2C9) [µM] | Stabilty [4] [%] | IC50 (Cytochrome P450 1A2) [µM] | IC50 (Cytochrome P450 2C19) [µM] | Stabilty [9] [%] | Stabilty [10] [%] | solubility kinetic [12] [µM] | Papp [13] | IC50 [17] [µM] | other results
1 | COc1nc(-c2csc(Nc3c4c(nn3C)CCC4)n2)ccc1-n1cnc(C)c1 | > 100 | 0.08 | 4.5 | > 100 | 75 | > 100 | 37 | 71 | 76 | 44 (≈ 17.9 µg/mL) | 22.3 10^-6 cm/s | 0.92 | Vdss [1]: 3.18 L/kg; Cmax [2]: 580 ng/mL; t1/2 [3]: 1.6 h; Tmax [5]: 1 h; Cmax [6]: 478 ng/mL; F [7]: 74.6%; AUClast [8]: 723 ng·h/mL; Ratio [11]: 1.9; Tmax [14]: 4.98 min; BPR [15]: 0.21; AUClast [16]: 2700 ng·h/mL; t1/2 [18]: 1.9 h; BPR [19]: 0.22
2 | COc1nc(-c2csc(Nc3c4c(nn3CCO)CCCC4)n2)ccc1-n1cnc(C)c1 | > 100 | 0.144 | 30 | > 100 | 58 | > 100 | 76 | 78 | 40 | 31 (≈ 14 µg/mL) | 18 10^-6 cm/s | 2.63 | 
3 | COc1nc(-c2csc(Nc3c4c(nn3CC(F)(F)F)CCC4)n2)ccc1-n1cnc(C)c1 | > 100 | 0.036 | 1.4 | 11 | 46 | 27 | 7.1 | 72 | 66 | 22 (≈ 10.5 µg/mL) | 17.6 10^-6 cm/s |  | 
4 | CCn1nc(C(F)(F)F)cc1Nc1nc(-c2ccc(-n3cnc(C)c3)c(OC)n2)cs1 | > 100 | 0.058 | 5.3 | 47 | 71 | 9.1 | 12 | 96 | 84 | 15 (≈ 6.74 µg/mL) | 23.3 10^-6 cm/s |  | Vdss [1]: 3.64 L/kg; Cmax [2]: 470 ng/mL; Tmax [5]: 1 h; Cmax [6]: 359 ng/mL; F [7]: 76%; AUClast [8]: 605 ng·h/mL; Tmax [14]: 4.98 min; BPR [15]: 0.73; AUClast [16]: 1727 ng·h/mL; AUC [20]: 623 ng·h/mL; t1/2 [18]: 1.6 h; BPR [19]: 0.62; AUC [21]: 2369 ng·h/mL
5 | COc1nc(-c2csc(Nc3c4c(nn3CC(C)(C)O)CCCC4)n2)ccc1-n1cnc(C)c1 | > 100 | 0.038 |  | 9 | 78 | > 100 | 3.9 | 57 | 12 | 22 (≈ 10.6 µg/mL) | 17.5 10^-6 cm/s |  | 
6 | COc1nc(-c2csc(Nc3c4c(nn3CCF)CCC4)n2)ccc1-n1cnc(C)c1 | > 100 | 0.064 | 10.5 | > 100 | 60 | > 100 | 35 | 68 | 58 | 23 (≈ 10.1 µg/mL) |  | 2.88 | 
7 | CCn1nc(C2(C)CC2)cc1Nc1nc(-c2ccc(-n3cnc(C)c3)c(OC)n2)cs1 | > 100 | 0.032 | 4.1 | > 100 | 81 | > 100 | > 100 | 73 | 67 | 6.7 (≈ 2.92 µg/mL) | 18.5 10^-6 cm/s | 12.3 | Vdss [1]: 3.609 L/kg; Cmax [2]: 592 ng/mL; Tmax [5]: 2 h; Cmax [6]: 384 ng/mL; F [7]: 63.8%; AUClast [8]: 1247 ng·h/mL; Ratio [11]: 1.3; Tmax [14]: 4.98 min; BPR [15]: 0.62; AUClast [16]: 3976 ng·h/mL; AUC [20]: 1378 ng·h/mL; t1/2 [18]: 3.84 h; BPR [19]: 0.57
8 | CCn1nc2c(c1Nc1nc(-c3ccc(-n4cnc(C)c4)c(OC)n3)cs1)CCCCC2 | > 100 | 0.032 | 11 | 37 | 15 | > 100 | 85 | 41 | 0.1 | 4.3 (≈ 1.93 µg/mL) |  |  | 
9 | COc1nc(-c2csc(Nc3c4c(nn3CCCO)CCCC4)n2)ccc1-n1cnc(C)c1 | > 100 | 0.05 | 2.2 | > 100 | 32 | > 100 | 31 | 52 | 17 | 23 (≈ 10.7 µg/mL) |  |  | 
10 | COc1nc(-c2csc(Nc3c4c(nn3C(C)(C)C)CCCC4)n2)ccc1-n1cnc(C)c1 | > 100 | 0.071 | 5.3 | 47 | 23 | 9.1 | 12 | 63 | 19 | 34 (≈ 15.8 µg/mL) | 14.8 10^-6 cm/s | 7.18 | Ratio [11]: 0.9
11 | COc1nc(-c2csc(Nc3cc(C(C)(C)C)nn3C(C)C)n2)ccc1-n1cnc(C)c1 | > 100 | 0.064 | 2.3 | 14 | 40 | > 100 | 14 | 75 | 21 | 23 (≈ 10.4 µg/mL) |  |  | 
